The results in this text go back to ChEMBL document CHEMBL4400530, “Synthesis and structure-activity relationship studies of water-soluble β-cyclodextrin-glycyrrhetinic acid conjugates as potential anti-influenza virus agents” (Eur J Med Chem, 2019).

Activity calls are given as the source filed them. The calls are words filed in the database; no cut-off is given here.

The test system of one data set is Influenza A virus. Briefly: Antiviral activity against Influenza A virus (A/WSN/33(H1N1)) infected in MDCK cells assessed as reduction in virus-induced cytopathic effect at 50 uM after 40 hrs by CellTiter-Glo assay. It counts as functional, organism-based. The note with it: A/WSN/1933(H1N1). The procedure, abridged: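 MDCK cells seeded, grown overnight, then infected with A/WSN/33 (H1N1) at MOI 0.1 in DMEM with 1% FBS, 2 μg/mL TPCK-treated trypsin and test compound (final DMSO 1%). Compounds screened at a single 50 μM concentration. Incubation 40 h, then viability read by CellTiter-Glo luminescence. Oseltamivir positive control, DMSO negative control. Virus stock titres determined in MDCK cells by Reed and Muench.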

The next data set deals with MDCK. In words: Cytotoxicity against MDCK cells assessed as effect on cell viability at 50 uM measured after 36 hrs by CellTiter-Glo assay. The data set is classed as cell-based, Canis lupus familiaris. The conditions noted are these: dog. The procedure, abridged: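 MDCK cells (1 × 10⁴ per well) left to adhere 24 h at 37 °C, 5% CO₂. Medium then replaced with fresh medium containing compound at 50 μM, in triplicate. Controls received medium with 1% DMSO. Plates incubated 36 h at 37 °C, 5% CO₂, then viability read by CellTiter-Glo luminescence.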

Turning to `CC1(C)[C@@H](O)CC[C@]2(C)[C@H]3C(=O)C=C4[C@@H]5C[C@@](C)(C(=O)NCCOCCOCCOCCOCc6cn(C[C@H]7O[C@@H]8O[C@H]9[C@H](O)[C@@H](O)[C@@H](O[C@H]%10[C@H](O)[C@@H](O)[C@@H](O[C@H]%11[C@H](O)[C@@H](O)[C@@H](O[C@H]%12[C@H](O)[C@@H](O)[C@@H](O[C@H]%13[C@H](O)[C@@H](O)[C@@H](O[C@H]%14[C@H](O)[C@@H](O)[C@@H](O[C@H]7[C@H](O)[C@H]8O)O[C@@H]%14CO)O[C@@H]%13CO)O[C@@H]%12CO)O[C@@H]%11CO)O[C@@H]%10CO)O[C@@H]9CO)nn6)CC[C@]5(C)CC[C@@]4(C)[C@]3(C)CC[C@@H]12`, in the data set on Influenza A virus, the outcome was Active. In addition, in the data set with MDCK, the Activity entry was “Non-Toxic”.

Regarding `CC1(C)[C@@H](OCc2cn(C[C@H]3O[C@@H]4O[C@H]5[C@H](O)[C@@H](O)[C@@H](O[C@H]6[C@H](O)[C@@H](O)[C@@H](O[C@H]7[C@H](O)[C@@H](O)[C@@H](O[C@H]8[C@H](O)[C@@H](O)[C@@H](O[C@H]9[C@H](O)[C@@H](O)[C@@H](O[C@H]%10[C@H](O)[C@@H](O)[C@@H](O[C@H]3[C@H](O)[C@H]4O)O[C@@H]%10CO)O[C@@H]9CO)O[C@@H]8CO)O[C@@H]7CO)O[C@@H]6CO)O[C@@H]5CO)nn2)CC[C@]2(C)[C@H]3C(=O)C=C4[C@@H]5C[C@@](C)(C(=O)O)CC[C@]5(C)CC[C@@]4(C)[C@]3(C)CC[C@@H]12`, the result with Influenza A virus was Active. In addition, the Activity result in the data set on MDCK is listed as “Non-Toxic”.

For `CC(=O)OC[C@H]1O[C@@H]2O[C@H]3[C@H](OC(C)=O)[C@@H](OC(C)=O)[C@@H](O[C@H]4[C@H](OC(C)=O)[C@@H](OC(C)=O)[C@@H](O[C@H]5[C@H](OC(C)=O)[C@@H](OC(C)=O)[C@@H](O[C@H]6[C@H](OC(C)=O)[C@@H](OC(C)=O)[C@@H](O[C@H]7[C@H](OC(C)=O)[C@@H](OC(C)=O)[C@@H](O[C@H]8[C@H](OC(C)=O)[C@@H](OC(C)=O)[C@@H](O[C@H]1[C@H](OC(C)=O)[C@H]2OC(C)=O)O[C@@H]8COC(C)=O)O[C@@H]7COC(C)=O)O[C@@H]6COC(C)=O)O[C@@H]5Cn1cc(CN2CCN(CCNC(=O)[C@@]5(C)CC[C@]6(C)CC[C@]7(C)C(=CC(=O)[C@@H]8[C@@]9(C)CC[C@H](O)C(C)(C)[C@@H]9CC[C@]87C)[C@@H]6C5)CC2)nn1)O[C@@H]4COC(C)=O)O[C@@H]3COC(C)=O`, the result with Influenza A virus was inactive. Also, the Activity result in the data set with MDCK was “Non-Toxic”.

For the compound `CC(=O)OC[C@H]1O[C@@H]2O[C@H]3[C@H](O)[C@@H](O)[C@@H](O[C@H]4[C@H](O)[C@@H](O)[C@@H](O[C@H]5[C@H](O)[C@@H](O)[C@@H](O[C@H]6[C@H](O)[C@@H](O)[C@@H](O[C@H]7[C@H](O)[C@@H](O)[C@@H](O[C@H]8[C@H](O)[C@@H](O)[C@@H](O[C@H]1[C@H](O)[C@H]2O)O[C@@H]8CO)O[C@@H]7CO)O[C@@H]6CO)O[C@@H]5CO)O[C@@H]4CO)O[C@@H]3Cn1cc(CN2CCN(CCNC(=O)[C@@]3(C)CC[C@]4(C)CC[C@]5(C)C(=CC(=O)[C@@H]6[C@@]7(C)CC[C@H](O)C(C)(C)[C@@H]7CC[C@]65C)[C@@H]4C3)CC2)nn1`, the outcome in the data set with Influenza A virus was inactive. In addition, the Activity result in the data set with MDCK was “Non-Toxic”.

For `CC(=O)OC[C@H]1O[C@@H]2O[C@H]3[C@H](OC(C)=O)[C@@H](OC(C)=O)[C@@H](O[C@H]4[C@H](OC(C)=O)[C@@H](OC(C)=O)[C@@H](O[C@H]5[C@H](OC(C)=O)[C@@H](OC(C)=O)[C@@H](O[C@H]6[C@H](OC(C)=O)[C@@H](OC(C)=O)[C@@H](O[C@H]7[C@H](OC(C)=O)[C@@H](OC(C)=O)[C@@H](O[C@H]8[C@H](OC(C)=O)[C@@H](OC(C)=O)[C@@H](O[C@H]1[C@H](OC(C)=O)[C@H]2OC(C)=O)O[C@@H]8COC(C)=O)O[C@@H]7COC(C)=O)O[C@@H]6COC(C)=O)O[C@@H]5Cn1cc(COCCNC(=O)[C@@]2(C)CC[C@]5(C)CC[C@]6(C)C(=CC(=O)[C@@H]7[C@@]8(C)CC[C@H](O)C(C)(C)[C@@H]8CC[C@]76C)[C@@H]5C2)nn1)O[C@@H]4COC(C)=O)O[C@@H]3COC(C)=O`, in the data set with Influenza A virus, the outcome was Active. The Activity result in the data set with MDCK is “Non-Toxic”.

On to `CC1(C)[C@@H](O)CC[C@]2(C)[C@H]3C(=O)C=C4[C@@H]5C[C@@](C)(C(=O)NCc6cn(C[C@H]7O[C@@H]8O[C@H]9[C@H](O)[C@@H](O)[C@@H](O[C@H]%10[C@H](O)[C@@H](O)[C@@H](O[C@H]%11[C@H](O)[C@@H](O)[C@@H](O[C@H]%12[C@H](O)[C@@H](O)[C@@H](O[C@H]%13[C@H](O)[C@@H](O)[C@@H](O[C@H]%14[C@H](O)[C@@H](O)[C@@H](O[C@H]7[C@H](O)[C@H]8O)O[C@@H]%14CO)O[C@@H]%13CO)O[C@@H]%12CO)O[C@@H]%11CO)O[C@@H]%10CO)O[C@@H]9CO)nn6)CC[C@]5(C)CC[C@@]4(C)[C@]3(C)CC[C@@H]12`, for which the outcome with Influenza A virus was Active. Further, the Activity entry in the data set with MDCK is listed as “Non-Toxic”.

Consider `COC[C@H]1O[C@@H]2O[C@H]3[C@H](OC)[C@@H](OC)[C@@H](O[C@H]4[C@H](OC)[C@@H](OC)[C@@H](O[C@H]5[C@H](OC)[C@@H](OC)[C@@H](O[C@H]6[C@H](OC)[C@@H](OC)[C@@H](O[C@H]7[C@H](OC)[C@@H](OC)[C@@H](O[C@H]8[C@H](OC)[C@@H](OC)[C@@H](O[C@H]1[C@H](OC)[C@H]2OC)O[C@@H]8COC)O[C@@H]7COC)O[C@@H]6COC)O[C@@H]5Cn1cc(CNC(=O)[C@@]2(C)CC[C@]5(C)CC[C@]6(C)C(=CC(=O)[C@@H]7[C@@]8(C)CC[C@H](O)C(C)(C)[C@@H]8CC[C@]76C)[C@@H]5C2)nn1)O[C@@H]4COC)O[C@@H]3COC`, for which the Activity entry in the data set on MDCK is given as “Toxic”.

With `CC(=O)OC[C@H]1O[C@@H]2O[C@H]3[C@H](OC(C)=O)[C@@H](OC(C)=O)[C@@H](O[C@H]4[C@H](OC(C)=O)[C@@H](OC(C)=O)[C@@H](O[C@H]5[C@H](OC(C)=O)[C@@H](OC(C)=O)[C@@H](O[C@H]6[C@H](OC(C)=O)[C@@H](OC(C)=O)[C@@H](O[C@H]7[C@H](OC(C)=O)[C@@H](OC(C)=O)[C@@H](O[C@H]8[C@H](OC(C)=O)[C@@H](OC(C)=O)[C@@H](O[C@H]1[C@H](OC(C)=O)[C@H]2OC(C)=O)O[C@@H]8COC(C)=O)O[C@@H]7COC(C)=O)O[C@@H]6COC(C)=O)O[C@@H]5Cn1cc(CO[C@H]2CC[C@]5(C)[C@H]6C(=O)C=C7[C@@H]8C[C@@](C)(C(=O)OCc9ccccc9)CC[C@]8(C)CC[C@@]7(C)[C@]6(C)CC[C@H]5C2(C)C)nn1)O[C@@H]4COC(C)=O)O[C@@H]3COC(C)=O`, the Activity result with MDCK is listed as “Non-Toxic”.

As for `CC(=O)OC[C@H]1O[C@@H]2O[C@H]3[C@H](OC(C)=O)[C@@H](OC(C)=O)[C@@H](O[C@H]4[C@H](OC(C)=O)[C@@H](OC(C)=O)[C@@H](O[C@H]5[C@H](OC(C)=O)[C@@H](OC(C)=O)[C@@H](O[C@H]6[C@H](OC(C)=O)[C@@H](OC(C)=O)[C@@H](O[C@H]7[C@H](OC(C)=O)[C@@H](OC(C)=O)[C@@H](O[C@H]8[C@H](OC(C)=O)[C@@H](OC(C)=O)[C@@H](O[C@H]1[C@H](OC(C)=O)[C@H]2OC(C)=O)O[C@@H]8COC(C)=O)O[C@@H]7COC(C)=O)O[C@@H]6COC(C)=O)O[C@@H]5Cn1cc(CO[C@H]2CC[C@]5(C)[C@H]6C(=O)C=C7[C@@H]8C[C@@](C)(C(=O)O)CC[C@]8(C)CC[C@@]7(C)[C@]6(C)CC[C@H]5C2(C)C)nn1)O[C@@H]4COC(C)=O)O[C@@H]3COC(C)=O`, the Activity entry in the data set with MDCK was “Non-Toxic”.

For `CC(=O)OC[C@H]1O[C@@H]2O[C@H]3[C@H](OC(C)=O)[C@@H](OC(C)=O)[C@@H](O[C@H]4[C@H](OC(C)=O)[C@@H](OC(C)=O)[C@@H](O[C@H]5[C@H](OC(C)=O)[C@@H](OC(C)=O)[C@@H](O[C@H]6[C@H](OC(C)=O)[C@@H](OC(C)=O)[C@@H](O[C@H]7[C@H](OC(C)=O)[C@@H](OC(C)=O)[C@@H](O[C@H]8[C@H](OC(C)=O)[C@@H](OC(C)=O)[C@@H](O[C@H]1[C@H](OC(C)=O)[C@H]2OC(C)=O)O[C@@H]8COC(C)=O)O[C@@H]7COC(C)=O)O[C@@H]6COC(C)=O)O[C@@H]5Cn1cc(-c2ccc(NC(=O)[C@@]5(C)CC[C@]6(C)CC[C@]7(C)C(=CC(=O)[C@@H]8[C@@]9(C)CC[C@H](O)C(C)(C)[C@@H]9CC[C@]87C)[C@@H]6C5)cc2)nn1)O[C@@H]4COC(C)=O)O[C@@H]3COC(C)=O`, in the data set on MDCK, the Activity result is “Non-Toxic”.

With `CC1(C)[C@@H](O)CC[C@]2(C)[C@H]3C(=O)C=C4[C@@H]5C[C@@](C)(C(=O)Nc6ccc(-c7cn(C[C@H]8O[C@@H]9O[C@H]%10[C@H](O)[C@@H](O)[C@@H](O[C@H]%11[C@H](O)[C@@H](O)[C@@H](O[C@H]%12[C@H](O)[C@@H](O)[C@@H](O[C@H]%13[C@H](O)[C@@H](O)[C@@H](O[C@H]%14[C@H](O)[C@@H](O)[C@@H](O[C@H]%15[C@H](O)[C@@H](O)[C@@H](O[C@H]8[C@H](O)[C@H]9O)O[C@@H]%15CO)O[C@@H]%14CO)O[C@@H]%13CO)O[C@@H]%12CO)O[C@@H]%11CO)O[C@@H]%10CO)nn7)cc6)CC[C@]5(C)CC[C@@]4(C)[C@]3(C)CC[C@@H]12`, in the data set with MDCK, the Activity result is recorded as “Non-Toxic”.
